# GPR7 antag: antagonists of human GPR7 (neuropeptides B/W receptor 1); GPR7-expressing cells, fluorescence antagonist assay; 290,000 tested, 1.1% active; inhibition, % at 4.4 µM; P48145; in the data active = inhibition above about 16%, passing the limit was not always enough;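 note: cells stimulated with the agonist NPW; 0% = agonist with vehicle and 100% = vehicle without agonist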
# Target sequence (P48145 whole entry, looked up): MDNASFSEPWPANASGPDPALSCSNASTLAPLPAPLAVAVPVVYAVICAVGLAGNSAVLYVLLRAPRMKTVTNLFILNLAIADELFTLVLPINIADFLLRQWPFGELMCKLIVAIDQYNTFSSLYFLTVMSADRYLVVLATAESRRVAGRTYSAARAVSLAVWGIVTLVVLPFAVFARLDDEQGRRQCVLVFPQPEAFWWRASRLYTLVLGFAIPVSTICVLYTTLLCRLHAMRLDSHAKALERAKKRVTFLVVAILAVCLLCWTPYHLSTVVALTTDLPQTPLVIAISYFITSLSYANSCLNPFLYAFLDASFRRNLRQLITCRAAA
# HCV core dimer: HCV core protein dimerization inhibition | 300,000 tested, 0.33% active | TR-FRET GST/Flag-core106 dimerization, 1536-well | inhibition, % at 5 µM;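 active = inhibition above the mean of all tested compounds plus 3 SD, set per screening campaign, cut at about 45% in these data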
#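 Material: GST/Flag-tagged HCV core106 proteins. Incubation: 4 h, 22.5 °C incubation. Read-out basis: inhibition (%) from 671 over 617 nm ratio. Measured by: TR-FRET, excitation 340 nm, emission 617 and 671 nm.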
# EBV gp42 inh: EBV gp42 inhibition; Q1HVG2; Fluorescence polarization binding assay, mP read-out; inhibition, % (tested at 21.74 µM); 220,000 tested, 0.42% active; AID 1085; in the data active = inhibition above about 50%
# Target sequence (Q1HVG2 whole entry, looked up): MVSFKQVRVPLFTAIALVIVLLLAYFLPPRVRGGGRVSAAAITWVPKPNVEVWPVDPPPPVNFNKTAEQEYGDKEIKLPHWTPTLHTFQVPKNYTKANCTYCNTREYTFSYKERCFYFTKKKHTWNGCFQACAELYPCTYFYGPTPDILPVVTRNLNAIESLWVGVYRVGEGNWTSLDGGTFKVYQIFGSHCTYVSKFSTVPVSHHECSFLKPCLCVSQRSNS
# NS3 helicase inh: blocks Hepatitis C virus NS3 helicase unwinding; NS3 helicase DNA unwinding, Cy5 molecular beacon fluorescence; inhibition, % at 10.9 µM; 290,000 tested, 0.56% active;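 active = inhibition above the mean of all tested compounds plus 3 SD, set per campaign, cut at about 35% in these data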;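 note: 0% = DMSO wells and 100% = thioflavine S control wells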
#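 Assay system – hepatitis C virus NS3 helicase domain fragment enzyme · Buffer or medium – MOPS pH 6.5, MgCl2, DTT, Tween20, BSA · Reagent – Cy5/quencher beacon DNA duplex and ATP to start · Compound – single 10.9 µM dose · Timing – 1 h at 25 °C · Technique – Cy5 beacon fluorescence read at start and 1 h · Measure – % inhibition of unwinding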
# EBNA-1 inhibitor: blocks EBNA-1 binding to DNA. EBNA-1 DNA binding, fluorescence polarization. inhibition, % at 14.8 µM. 300,000 tested, 0.34% active; in the data active = inhibition above about 28%
# ZTA DNA inh: counter-screen for EBNA-1 inhibitors: inhibitors of Epstein-Barr virus ZTA | P03206 | ZTA-DNA binding, fluorescence polarization | inhibition, % at 11 µM | 320,000 tested, 0.15% active | AID 2234; in the data active = inhibition above about 33%
# NS3 helicase cf: confirmation of Hepatitis C virus NS3 helicase inhibitors; 1,600 tested, 31% active; AID 1943; shares compounds with NS3 helicase inh; inhibition, % at 10.9 µM; NS3 helicase DNA unwinding, Cy5 molecular beacon fluorescence;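 active = inhibition above the mean of all tested compounds plus 3 SD, cutoff set per campaign, cut at about 36% in these data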
# FID counter trip: intercalator displacement, NS3 helicase counter-screen; inhibition, % at 7.9 µM; AID 1945; shares compounds with NS3 helicase inh; DNA fluorescent intercalator displacement, fluorescence; 1,600 tested, 4% active; in the data active = inhibition above about 37%;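 note: 0% = vehicle and 100% = reference compound; higher means more displacement of ethidium bromide from the DNA hairpin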
# The depositor's hits bear a star; . = not tested or not shown; + = active, no number. This is a sample that favours compounds with a hit; in the whole collection about 2.3% have one here.
SMILES,GPR7 antag,HCV core dimer,EBV gp42 inh,NS3 helicase inh,EBNA-1 inhibitor,ZTA DNA inh,NS3 helicase cf,FID counter trip
Cc1cc(C(=O)COc2cccnc2[N+](=O)[O-])c(C)n1Cc1cccs1,-10,2,9,16,1,-14,.,.
NC(=O)c1sc2nc3c(c(-c4ccco4)c2c1N)CCC3,-6,2,-5,58*,-9,-6,-27,8
O=C(C1CCN(S(=O)(=O)c2ccccc2F)CC1)N1CCN(Cc2ccc3c(c2)OCO3)CC1,.,.,.,.,.,0,.,.
COCCNC(=O)CNC(=S)N(CCCN1CCOCC1)Cc1cccs1,13,2,5,-8,-1,4,.,.
O=C(NCc1ccco1)/C(=C\C=C\c1ccccc1)NC(=O)c1ccccc1Br,-9,-3,5,21,-1,-5,.,.
CC(=O)Nc1ccc(N=Cc2c(O)c3ccccc3oc2=O)cc1,-3,.,.,-1,.,.,.,.
CCOC(=O)[C@@H]1[C@H]2COc3cc(OC)ccc3[C@H]2N2C(=O)N(c3cccc(Cl)c3)C(=O)[C@@]12C,-5,9,.,-31,-5,5,.,.
Clc1ccc(C2CSc3c4ncnc-4ncn32)cc1 (centres undefined),-13,0,2,11,3,10,.,.
CC[C@@H](C)[C@H](NC(=O)Cc1c(C)c2c(cc(C)c3c(C)c(C)oc32)oc1=O)C(=O)O,17,.,.,37*,.,.,10,-24
CCCCNC(=O)COC(=O)c1c2c(nc3ccccc13)/C(=C/c1cccs1)CC2,-5,33,7,38*,-4,7,-12,-6
CCN(CC)S(=O)(=O)c1ccc(N2CCCCC2)c(NC(=O)/C(C#N)=C/c2ccc(OC)cc2)c1,-6,12,-11,20,1,-6,.,.
CN(C)S(=O)(=O)c1cccc(NC(=S)N/N=C/c2ccc(O)c(O)c2O)c1,-14,.,-6,41*,.,.,11,50*
Cc1sc(NC(=O)CSc2nnc(-c3ccccc3)o2)c(C#N)c1C,8,11,-25,38*,19,-3,-2,-22
Cc1ccc(SCC(=O)Nc2ccc(S(N)(=O)=O)cc2)cc1,-12,1,-3,1,7,15,.,.
Cc1ccc(-c2nnc(-c3ccccc3)o2)cc1,-8,6,-18,3,3,0,.,.
O=C(NCc1ccco1)C(c1ccc(F)cc1)N(C(=O)Cc1cccs1)c1cccnc1 (centres undefined),-9,1,-12,6,5,3,.,.
COc1ccc(/C=C2\N=C(C)OC2=O)cc1OC,-1,-15,.,38*,-17,-19,-13,18
CC(C)c1cc(=O)n2[nH]c(SCc3ccc(Cl)cc3)nc2n1,-6,-14,.,45*,3,-15,-6,-24
CCSc1nc2c(c(=O)[nH]1)C(c1cccnc1)C(C(=O)OC)=C(C)N2 (centres undefined),9,6,-26,39*,-8,2,-2,-1
N=c1c(S(=O)(=O)c2ccccc2)cc2c(=O)n3ccccc3nc2n1Cc1ccco1,-1,87*,.,37*,3,-16,-4,26
Cc1ccc(SC(CC(=O)c2ccc(F)cc2)C(=O)O)cc1 (centres undefined),-13,-10,.,43*,7,5,-23,1
O=C(/C=C/c1ccco1)Nc1sc2c(c1C(=O)O)CCC2,13,-6,-15,47*,-3,-8,19,19
C/C=C/C(O)c1ccc2ccccc2c1 (centres undefined),-4,-4,.,41*,-2,1,0,4
COCCCNC(=O)c1ccc2c(=O)n(CC3CCCO3)c(=S)[nH]c2c1 (centres undefined),2,-1,-10,-1,2,7,.,.
N#CC1=C(N)Oc2ccc3ccc(O)cc3c2C1c1ccsc1 (centres undefined),1,.,161*,53*,.,.,-11,-57
SMILES,GPR7 antag,HCV core dimer,EBV gp42 inh,NS3 helicase inh,EBNA-1 inhibitor,ZTA DNA inh,NS3 helicase cf,FID counter trip
CC(=O)OCC1=C(C(=O)O)N2C(=O)C(NC(=O)c3ccc(COc4c(C)cccc4Cl)o3)C2SC1 (centres undefined),-13,14,-6,38*,6,-3,46*,-16
C=CCn1c2ccccc2c(=O)c2cc(C#CC[C@@H](C)O)ccc21,.,.,.,.,.,9,.,.
CCc1ccc(-c2cc3c(=O)n(CC(=O)N4CCCCCC4)nc(C)n3n2)cc1,-6,1,.,-2,-1,-19,.,.
O=C(O)CSc1cc(C(=O)c2ccccc2O)cn2c(=O)c3c4c(sc3nc12)CCCC4,-7,.,69*,22,.,.,.,.
CC(=O)NCCc1nc2cc(NS(=O)(=O)c3ccc(Cl)cc3)ccc2n1C,-8,-13,.,37*,-22,-4,-2,0
CCOc1cccc(NC(=O)/C(C#N)=C\c2cn(CC(=O)O)c3ccccc23)c1,0,9,.,40*,-9,-17,49*,-7
O=C(O)c1ccc(N/N=C/c2ccc(-c3cc(Cl)ccc3Cl)o2)cc1,5,14,14,40*,-6,10,62*,14
CCN(CC)c1ccc(N=Cc2c(C)[nH]c3ccccc23)cc1,-13,-15,8,38*,199*,188*,28,39*
COc1ccc(-c2nc3ccc([N+](=O)[O-])cc3[nH]2)cc1,11,-1,-10,-2,2,4,.,.
O=C1CC(Nc2ccc(N3CCOCC3)cc2)C(=O)N1c1ccccc1F (centres undefined),4,-30,-9,23,3,-4,.,.
O=C(CN1CCOc2ccccc21)NC1CCN(Cc2ccccc2)CC1,1,-8,-9,4,5,-1,.,.
CCN(CC)S(=O)(=O)c1ccc(N2CCCC2)c(NC(=O)C2=NN(c3ccccc3)C(=O)CC2)c1,.,.,.,.,.,-2,.,.
COc1ccc(NC(=S)Nc2cc(C)[nH]n2)cc1Cl,-2,-1,-4,8,-7,-3,.,.
N#CC1=C(N)SC(N)=C(C#N)C1CCC1CCCCC1,-6,13,-90,53*,4,-3,5,24
COc1ccc(C2C(C(=O)c3cccs3)=C(O)C(=O)N2CCN2CCOCC2)c(OC)c1 (centres undefined),-8,2,.,13,6,-5,.,.

# High-throughput results (PubChem)
